Measured values published in ChEMBL document CHEMBL2311404, “Synthesis, antibacterial activity and docking of 14-membered 9-O-(3-arylalkyl) oxime 11,12-cyclic carbonate ketolides” (2013).
≈ marks a conversion by molar mass, not a printed value.

Tests used:
Type in all cases: functional
Staphylococcus hominis = assay: Antibacterial activity against methicillin-resistant, inducible MLS-resistant, coagulase-deficient Staphylococcus hominis E 3 by broth microdilution method
Procedure, shortened: (§1)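 Clinical isolates confirmed by 16S rDNA sequencing. MIC determined by broth microdilution following CLSI recommendations. Quality-control strains were S. aureus ATCC 29213 and S. pneumoniae ATCC 49619. Azithromycin and clarithromycin were run in parallel as reference agents.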

[1] = test system: Staphylococcus epidermidis; assay: Antibacterial activity against methicillin-resistant, constitutive MLS-resistant Staphylococcus epidermidis E 2 by broth microdilution method; procedure, shortened: as §1
[2] = test system: Staphylococcus epidermidis; assay: Antibacterial activity against methicillin-susceptible, inducible MLS-resistant Staphylococcus epidermidis E 1 by broth microdilution method; procedure, shortened: as §1
[3] = test system: Staphylococcus haemolyticus; assay: Antibacterial activity against methicillin-resistant, constitutive MLS-resistant, coagulase-deficient Staphylococcus haemolyticus PU 19 expressing ermA gene by broth microdilution method; procedure, shortened: as §1
Staphylococcus aureus [4] = assay: Antibacterial activity against methicillin-resistant, inducible MLS-resistant Staphylococcus aureus PU 32 expressing ermA gene by broth microdilution method; procedure, shortened: as §1
Staphylococcus aureus [5] = assay: Antibacterial activity against erythromycin-susceptible Staphylococcus aureus ATCC 29213 by broth microdilution method
Procedure, shortened: (§2)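 MIC by broth microdilution following CLSI recommendations. Clinical isolates were identified by 16S rDNA sequencing and labeled by genotype and phenotype. S. aureus ATCC 29213 and S. pneumoniae ATCC 49619 served as control strains, with azithromycin and clarithromycin as reference agents.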

Streptococcus pyogenes [6] = assay: Antibacterial activity against erythromycin-susceptible Streptococcus pyogenes A3 by broth microdilution method; procedure, shortened: as §2
Streptococcus pyogenes [7] = assay: Antibacterial activity against constitutive MLS-resistant Streptococcus pyogenes A2 by broth microdilution method; procedure, shortened: as §1
[8] = test system: Streptococcus dysgalactiae; assay: Antibacterial activity against erythromycin-resistant Streptococcus dysgalactiae A1 expressing efflux pump by broth microdilution method; procedure, shortened: as §1
Streptococcus pneumoniae [9] = assay: Antibacterial activity against penicillin-susceptible, constitutive MLS-resistant Streptococcus pneumoniae PU 27 expressing erm gene by broth microdilution method; procedure, shortened: as §1
Streptococcus pneumoniae [10] = assay: Antibacterial activity against penicillin-susceptible Streptococcus pneumoniae PU 09 expressing mef gene by broth microdilution method; procedure, shortened: as §2
Streptococcus pneumoniae [11] = assay: Antibacterial activity against penicillin-resistant, constitutive MLS-resistant Streptococcus pneumoniae PU 11 expressing erm and mef genes by broth microdilution method; procedure, shortened: as §1
Streptococcus pneumoniae [12] = assay: Antibacterial activity against erythromycin-sensitive Streptococcus pneumoniae ATCC 49619 by broth microdilution method; procedure, shortened: as §2
Staphylococcus aureus [13] = assay: Antibacterial activity against methicillin-sensitive, inducible MLS-resistant Staphylococcus aureus PU 64 expressing ermA gene by broth microdilution method; procedure, shortened: as §1
Staphylococcus aureus [14] = assay: Antibacterial activity against methicillin-resistant, constitutive MLS-resistant Staphylococcus aureus PU 20 expressing ermC gene by broth microdilution method; procedure, shortened: as §1

Row | SMILES | MIC (Staphylococcus hominis) [µg/mL] | MIC [1] [µg/mL] | MIC [2] [µg/mL] | MIC [3] [µg/mL] | MIC (Staphylococcus aureus [4]) [µg/mL] | MIC (Staphylococcus aureus [5]) [µg/mL] | MIC (Streptococcus pyogenes [6]) [µg/mL] | MIC (Streptococcus pyogenes [7]) [µg/mL] | MIC [8] [µg/mL] | MIC (Streptococcus pneumoniae [9]) [µg/mL] | MIC (Streptococcus pneumoniae [10]) [µg/mL] | MIC (Streptococcus pneumoniae [11]) [µg/mL] | MIC (Streptococcus pneumoniae [12]) [µg/mL] | MIC (Staphylococcus aureus [13]) [µg/mL] | MIC (Staphylococcus aureus [14]) [µg/mL]
1 | CC[C@H]1OC(=O)[C@H](C)C(=O)[C@H](C)[C@@H](O[C@@H]2O[C@H](C)C[C@H](N(C)C)[C@H]2O)[C@](C)(OC)C[C@@H](C)/C(=N\OCC#Cc2ccccn2)[C@H](C)[C@H]2OC(=O)O[C@@]21C | 0.125 (≈ 0.168 µM) | > 256 | 0.125 (≈ 0.168 µM) | > 256 | 0.125 (≈ 0.168 µM) | 0.064 (≈ 0.086 µM) | ≤ 0.008 | 128 (≈ 172 µM) | 0.064 (≈ 0.086 µM) | 0.5 (≈ 0.672 µM) | 0.25 (≈ 0.336 µM) | 128 (≈ 172 µM) | ≤ 0.008 |  | 
2 | CC[C@H]1OC(=O)[C@H](C)C(=O)[C@H](C)[C@@H](O[C@@H]2O[C@H](C)C[C@H](N(C)C)[C@H]2O)[C@](C)(OC)C[C@@H](C)/C(=N\OCCCc2cncc3ccccc23)[C@H](C)[C@H]2OC(=O)O[C@@]21C | 0.5 (≈ 0.627 µM) | > 256 | 0.25 (≈ 0.313 µM) | > 256 | 0.5 (≈ 0.627 µM) | 0.125 (≈ 0.157 µM) | 0.016 (≈ 0.0201 µM) | 64 (≈ 80.2 µM) | 0.25 (≈ 0.313 µM) | 1 (≈ 1.25 µM) | 0.5 (≈ 0.627 µM) | 32 (≈ 40.1 µM) | 0.032 (≈ 0.0401 µM) | 0.25 (≈ 0.313 µM) | > 256
3 | CC[C@H]1OC(=O)[C@H](C)C(=O)[C@H](C)[C@@H](O[C@@H]2O[C@H](C)C[C@H](N(C)C)[C@H]2O)[C@](C)(OC)C[C@@H](C)/C(=N\OCCCc2cnc3ccccc3c2)[C@H](C)[C@H]2OC(=O)O[C@@]21C | 2 (≈ 2.51 µM) | > 256 | 0.5 (≈ 0.627 µM) | > 256 | 1 (≈ 1.25 µM) | 0.5 (≈ 0.627 µM) | 0.016 (≈ 0.0201 µM) | 32 (≈ 40.1 µM) | 0.5 (≈ 0.627 µM) | 1 (≈ 1.25 µM) | 0.5 (≈ 0.627 µM) | 64 (≈ 80.2 µM) | 0.064 (≈ 0.0802 µM) | 1 (≈ 1.25 µM) | > 256
4 | CC[C@H]1OC(=O)[C@H](C)C(=O)[C@H](C)[C@@H](O[C@@H]2O[C@H](C)C[C@H](N(C)C)[C@H]2O)[C@](C)(OC)C[C@@H](C)/C(=N\OCC#Cc2cncnc2)[C@H](C)[C@H]2OC(=O)O[C@@]21C | 0.064 (≈ 0.0859 µM) | > 256 | 0.064 (≈ 0.0859 µM) | 256 (≈ 344 µM) | 0.125 (≈ 0.168 µM) | 0.125 (≈ 0.168 µM) | 0.016 (≈ 0.0215 µM) | 128 (≈ 172 µM) | 0.125 (≈ 0.168 µM) | 0.25 (≈ 0.336 µM) | 0.25 (≈ 0.336 µM) | 128 (≈ 172 µM) | 0.032 (≈ 0.043 µM) | 0.064 (≈ 0.0859 µM) | 256 (≈ 344 µM)
5 | CC[C@H]1OC(=O)[C@H](C)[C@@H](O[C@H]2C[C@@](C)(OC)[C@@H](O)[C@H](C)O2)[C@H](C)[C@@H](O[C@@H]2O[C@H](C)C[C@H](N(C)C)[C@H]2O)[C@](C)(OC)C[C@@H](C)C(=O)[C@H](C)[C@@H](O)[C@]1(C)O [CLARITHROMYCIN] | > 256 | > 256 | > 256 | > 256 | 1 (≈ 1.34 µM) | 0.25 (≈ 0.334 µM) | 0.032 (≈ 0.0428 µM) | > 256 | 8 (≈ 10.7 µM) | 1 (≈ 1.34 µM) | 4 (≈ 5.35 µM) | > 256 | 0.032 (≈ 0.0428 µM) | 2 (≈ 2.67 µM) | > 256
6 | CC[C@H]1OC(=O)[C@H](C)C(=O)[C@H](C)[C@@H](O[C@@H]2O[C@H](C)C[C@H](N(C)C)[C@H]2O)[C@](C)(OC)C[C@@H](C)/C(=N\OCC#Cc2cccc3cnccc23)[C@H](C)[C@H]2OC(=O)O[C@@]21C | 0.125 (≈ 0.157 µM) | 64 (≈ 80.6 µM) | 0.064 (≈ 0.0806 µM) | 64 (≈ 80.6 µM) | 0.125 (≈ 0.157 µM) | 0.064 (≈ 0.0806 µM) | ≤ 0.008 | 32 (≈ 40.3 µM) | 0.125 (≈ 0.157 µM) | 0.125 (≈ 0.157 µM) | 0.125 (≈ 0.157 µM) | 32 (≈ 40.3 µM) | 0.016 (≈ 0.0202 µM) |  | 
7 | CC[C@H]1OC(=O)[C@H](C)C(=O)[C@H](C)[C@@H](O[C@@H]2O[C@H](C)C[C@H](N(C)C)[C@H]2O)[C@](C)(OC)C[C@@H](C)/C(=N\OCC#Cc2ccnc3ccccc23)[C@H](C)[C@H]2OC(=O)O[C@@]21C | 0.25 (≈ 0.315 µM) | 64 (≈ 80.6 µM) | 0.25 (≈ 0.315 µM) | 64 (≈ 80.6 µM) | 0.5 (≈ 0.63 µM) | 0.5 (≈ 0.63 µM) | 0.016 (≈ 0.0202 µM) | 32 (≈ 40.3 µM) | 0.25 (≈ 0.315 µM) | 1 (≈ 1.26 µM) | 0.5 (≈ 0.63 µM) | 32 (≈ 40.3 µM) | 0.016 (≈ 0.0202 µM) |  | 
8 | CC[C@H]1OC(=O)[C@H](C)C(=O)[C@H](C)[C@@H](O[C@@H]2O[C@H](C)C[C@H](N(C)C)[C@H]2O)[C@](C)(OC)C[C@@H](C)/C(=N\OCC#Cc2ccc(C(=O)c3ccccc3)s2)[C@H](C)[C@H]2OC(=O)O[C@@]21C | 2 (≈ 2.34 µM) | 128 (≈ 150 µM) | 2 (≈ 2.34 µM) | 128 (≈ 150 µM) | 2 (≈ 2.34 µM) | 2 (≈ 2.34 µM) | 0.064 (≈ 0.075 µM) | 32 (≈ 37.5 µM) | 2 (≈ 2.34 µM) | 1 (≈ 1.17 µM) | 2 (≈ 2.34 µM) | 64 (≈ 75 µM) | 0.125 (≈ 0.147 µM) |  | 
9 | CC[C@H]1OC(=O)[C@H](C)C(=O)[C@H](C)[C@@H](O[C@@H]2O[C@H](C)C[C@H](N(C)C)[C@H]2O)[C@](C)(OC)C[C@@H](C)/C(=N\OCC#Cc2ccc(-c3ccccn3)s2)[C@H](C)[C@H]2OC(=O)O[C@@]21C | 8 (≈ 9.68 µM) | 128 (≈ 155 µM) | 4 (≈ 4.84 µM) |  | 1 (≈ 1.21 µM) | 1 (≈ 1.21 µM) | 0.125 (≈ 0.151 µM) | 32 (≈ 38.7 µM) | 2 (≈ 2.42 µM) | 0.25 (≈ 0.303 µM) | 2 (≈ 2.42 µM) | 32 (≈ 38.7 µM) | ≤ 0.008 |  | 
10 | CC[C@H]1OC(=O)[C@H](C)C(=O)[C@H](C)[C@@H](O[C@@H]2O[C@H](C)C[C@H](N(C)C)[C@H]2O)[C@](C)(OC)C[C@@H](C)/C(=N\OCC#Cc2cccnc2)[C@H](C)[C@H]2OC(=O)O[C@@]21C | 0.125 (≈ 0.168 µM) | 256 (≈ 344 µM) | 0.125 (≈ 0.168 µM) | > 256 | 0.125 (≈ 0.168 µM) | 0.064 (≈ 0.086 µM) | ≤ 0.008 | 64 (≈ 86 µM) | 0.125 (≈ 0.168 µM) | 0.25 (≈ 0.336 µM) | 0.25 (≈ 0.336 µM) | 128 (≈ 172 µM) | ≤ 0.008 |  | 
11 | CC[C@H]1OC(=O)[C@H](C)C(=O)[C@H](C)[C@@H](O[C@@H]2O[C@H](C)C[C@H](N(C)C)[C@H]2O)[C@](C)(OC)C[C@@H](C)/C(=N\OCC#Cc2cccs2)[C@H](C)[C@H]2OC(=O)O[C@@]21C | 1 (≈ 1.34 µM) | 64 (≈ 85.5 µM) | 1 (≈ 1.34 µM) | 64 (≈ 85.5 µM) | 1 (≈ 1.34 µM) | 1 (≈ 1.34 µM) | 0.25 (≈ 0.334 µM) | 32 (≈ 42.7 µM) | 1 (≈ 1.34 µM) | 4 (≈ 5.34 µM) | 1 (≈ 1.34 µM) | 64 (≈ 85.5 µM) | 0.25 (≈ 0.334 µM) |  | 
12 | CC[C@H]1OC(=O)[C@H](C)C(=O)[C@H](C)[C@@H](O[C@@H]2O[C@H](C)C[C@H](N(C)C)[C@H]2O)[C@](C)(OC)C[C@@H](C)/C(=N\OCC#Cc2ccc3[nH]ccc3c2)[C@H](C)[C@H]2OC(=O)O[C@@]21C | 8 (≈ 10.2 µM) | > 256 | 2 (≈ 2.56 µM) |  | 2 (≈ 2.56 µM) | 1 (≈ 1.28 µM) | 0.5 (≈ 0.639 µM) | 128 (≈ 164 µM) | 2 (≈ 2.56 µM) | 4 (≈ 5.12 µM) | 2 (≈ 2.56 µM) | 128 (≈ 164 µM) | 0.5 (≈ 0.639 µM) |  | 
